Measured values taken from ChEMBL document CHEMBL1128718, “2-Substituted penems with amino acid-related side chains: synthesis and antibacterial activity of a new series of beta-lactam antibiotics” (1995).
In brackets after ≈: the same amount, converted by molar mass.

Tests used:
Format in all cases: functional
[1] = system: Staphylococcus aureus; assay: In vitro antibacterial activity against Sa(II) Staphylococcus aureus ATCC 25923
How it was run: (§1)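 Panel of standard ATCC strains plus modified strains: methicillin-resistant, hyperpermeable, β-lactamase-producing (TEM1, TEM2, SHV) and β-lactamase-lacking. MIC determined in Mueller Hinton 2 medium, inoculum 10⁴ cells/mL, incubated 24 h at 37 °C.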

[2] = system: Pseudomonas aeruginosa; assay: In Vitro antibacterial activity against (Pa) hyperpermeable Pseudomonas aeruginosa […] strain; how it was run: as §1
[3] = system: Escherichia coli; assay: In Vitro antibacterial activity against (Ec L) Escherichia coli […] strain; how it was run: as §1
[4] = system: Enterococcus faecalis; assay: In Vitro antibacterial activity against (Ef) Enterococcus faecalis ATCC 29212; how it was run: as §1
[5] = system: Escherichia coli; assay: In Vitro antibacterial activity against (Ec SHV) Escherichia coli […] strain; how it was run: as §1
[6] = system: Pseudomonas aeruginosa; assay: In Vitro antibacterial activity against (Pa G242) hyperpermeable Pseudomonas aeruginosa strain; how it was run: as §1
[7] = system: Escherichia coli; assay: In Vitro antibacterial activity against (Ec TEM1) Escherichia coli […] strain; how it was run: as §1
[8] = system: Staphylococcus aureus; assay: In vitro antibacterial activity against Sa MR(I) heterogeneous methicillin resistant Staphylococcus aureus
How it was run: (§2)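 MIC was determined in Mueller Hinton 2 medium with an inoculum of 10⁴ cells/mL and incubation for 24 h at 37 °C. Strains: Sa(I) is S. aureus ATCC 29213; Sa MR(I) is a heterogeneous methicillin-resistant S. aureus; Sa MR(II) is a homogeneous methicillin-resistant S. aureus.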

[9] = system: Staphylococcus aureus; assay: In vitro antibacterial activity against Sa(I) Staphylococcus aureus ATCC 29213; how it was run: as §2
[10] = system: Escherichia coli; assay: In Vitro antibacterial activity against (Ec TEM2) Escherichia coli […] strain; how it was run: as §1
[11] = system: Pseudomonas aeruginosa; assay: In Vitro antibacterial activity against (Pa) Pseudomonas aeruginosa ATCC 27853; how it was run: as §1
[12] = system: Staphylococcus aureus; assay: In vitro antibacterial activity against Sa MR(II) homogeneous methicillin resistant Staphylococcus aureus; how it was run: as §2
[13] = system: Escherichia coli; assay: In Vitro antibacterial activity against (Ec) Escherichia coli ATCC 25922; how it was run: as §1
[14] = system: Escherichia coli; assay: In Vitro antibacterial activity against (Ec DC2) hyperpermeable Escherichia coli strain; how it was run: as §1

## C[C@@H](O)[C@H]1C(=O)N2C(C(=O)O)=C(CN3C[C@H](O)C[C@@H]3C(N)=O)S[C@H]12
[1]
  MIC: 0.25 µg/mL (≈ 0.7 µM)
[2]
  MIC: 0.5 µg/mL (≈ 1.4 µM)
[3]
  MIC: 2 µg/mL (≈ 5.6 µM)
[4]
  MIC: 32 µg/mL (≈ 89.5 µM)
[5]
  MIC: 2 µg/mL (≈ 5.6 µM)
[6]
  MIC: 2 µg/mL (≈ 5.6 µM)
[7]
  MIC: 2 µg/mL (≈ 5.6 µM)
[8]
  MIC: 0.25 µg/mL (≈ 0.7 µM)
[9]
  MIC: 0.25 µg/mL (≈ 0.7 µM)
[10]
  MIC: 2 µg/mL (≈ 5.6 µM)
[11]
  MIC: > 64 µg/mL
[12]
  MIC: 8 µg/mL (≈ 22.4 µM)
[13]
  MIC: 2 µg/mL (≈ 5.6 µM)
[14]
  MIC: 2 µg/mL (≈ 5.6 µM)

## C[C@@H](O)[C@H]1C(=O)N2C(C(=O)O)=C(CN3CCCC(C(N)=O)C3)S[C@H]12 (some centres not stated)
[1]
  MIC: 0.06 µg/mL (≈ 0.169 µM)
[2]
  MIC: 1 µg/mL (≈ 2.81 µM)
[3]
  MIC: 8 µg/mL (≈ 22.5 µM)
[4]
  MIC: 32 µg/mL (≈ 90 µM)
[5]
  MIC: 4 µg/mL (≈ 11.3 µM)
[6]
  MIC: 4 µg/mL (≈ 11.3 µM)
[7]
  MIC: 4 µg/mL (≈ 11.3 µM)
[8]
  MIC: 0.12 µg/mL (≈ 0.338 µM)
[9]
  MIC: 0.06 µg/mL (≈ 0.169 µM)
[10]
  MIC: 4 µg/mL (≈ 11.3 µM)
[11]
  MIC: > 64 µg/mL
[12]
  MIC: 2 µg/mL (≈ 5.63 µM)
[13]
  MIC: 4 µg/mL (≈ 11.3 µM)
[14]
  MIC: 4 µg/mL (≈ 11.3 µM)

## C[C@H](C(N)=O)N(C)CC1=C(C(=O)O)N2C(=O)[C@H]([C@@H](C)O)[C@H]2S1
[1]
  MIC: 0.06 µg/mL (≈ 0.182 µM)
[2]
  MIC: 2 µg/mL (≈ 6.07 µM)
[3]
  MIC: 0.12 µg/mL (≈ 0.364 µM)
[4]
  MIC: 2 µg/mL (≈ 6.07 µM)
[5]
  MIC: 1 µg/mL (≈ 3.04 µM)
[6]
  MIC: 0.25 µg/mL (≈ 0.759 µM)
[7]
  MIC: 0.25 µg/mL (≈ 0.759 µM)
[8]
  MIC: 0.06 µg/mL (≈ 0.182 µM)
[9]
  MIC: 0.03 µg/mL (≈ 0.0911 µM)
[10]
  MIC: 0.25 µg/mL (≈ 0.759 µM)
[11]
  MIC: > 64 µg/mL
[12]
  MIC: 2 µg/mL (≈ 6.07 µM)
[13]
  MIC: 0.12 µg/mL (≈ 0.364 µM)
[14]
  MIC: 2 µg/mL (≈ 6.07 µM)

## C[C@@H](O)[C@H]1C(=O)N2C(C(=O)O)=C(CN(CC(N)=O)CC(N)=O)S[C@H]12
[1]
  MIC: 0.06 µg/mL (≈ 0.167 µM)
[2]
  MIC: 0.5 µg/mL (≈ 1.4 µM)
[3]
  MIC: 0.25 µg/mL (≈ 0.698 µM)
[4]
  MIC: > 64 µg/mL
[5]
  MIC: 0.5 µg/mL (≈ 1.4 µM)
[6]
  MIC: 0.25 µg/mL (≈ 0.698 µM)
[7]
  MIC: 0.25 µg/mL (≈ 0.698 µM)
[8]
  MIC: 0.25 µg/mL (≈ 0.698 µM)
[9]
  MIC: 0.12 µg/mL (≈ 0.335 µM)
[10]
  MIC: 0.25 µg/mL (≈ 0.698 µM)
[11]
  MIC: > 64 µg/mL
[12]
  MIC: 1 µg/mL (≈ 2.79 µM)
[13]
  MIC: 0.12 µg/mL (≈ 0.335 µM)
[14]
  MIC: 0.25 µg/mL (≈ 0.698 µM)

## C[C@@H](O)[C@H]1C(=O)N2C(C(=O)O)=C(CN3CCC[C@H]3C(=O)O)S[C@H]12
[1]
  MIC: 0.5 µg/mL (≈ 1.46 µM)
[2]
  MIC: 32 µg/mL (≈ 93.5 µM)
[3]
  MIC: 8 µg/mL (≈ 23.4 µM)
[4]
  MIC: > 64 µg/mL
[5]
  MIC: 8 µg/mL (≈ 23.4 µM)
[6]
  MIC: 4 µg/mL (≈ 11.7 µM)
[7]
  MIC: 8 µg/mL (≈ 23.4 µM)
[8]
  MIC: 1 µg/mL (≈ 2.92 µM)
[9]
  MIC: 0.03 µg/mL (≈ 0.0876 µM)
[10]
  MIC: 32 µg/mL (≈ 93.5 µM)
[11]
  MIC: > 64 µg/mL
[12]
  MIC: 32 µg/mL (≈ 93.5 µM)
[13]
  MIC: 2 µg/mL (≈ 5.84 µM)
[14]
  MIC: 16 µg/mL (≈ 46.7 µM)

## CCN(CC(N)=O)CC1=C(C(=O)O)N2C(=O)[C@H]([C@@H](C)O)[C@H]2S1
[1]
  MIC: 0.06 µg/mL (≈ 0.182 µM)
[2]
  MIC: 2 µg/mL (≈ 6.07 µM)
[3]
  MIC: 0.5 µg/mL (≈ 1.52 µM)
[5]
  MIC: 1 µg/mL (≈ 3.04 µM)
[6]
  MIC: 0.5 µg/mL (≈ 1.52 µM)
[7]
  MIC: 0.5 µg/mL (≈ 1.52 µM)
[9]
  MIC: 0.06 µg/mL (≈ 0.182 µM)
[10]
  MIC: 1 µg/mL (≈ 3.04 µM)
[11]
  MIC: > 64 µg/mL
[12]
  MIC: 2 µg/mL (≈ 6.07 µM)
[13]
  MIC: 0.5 µg/mL (≈ 1.52 µM)
[14]
  MIC: 1 µg/mL (≈ 3.04 µM)

## CCCCOC(=O)CN(C)CC1=C(C(=O)O)N2C(=O)[C@H]([C@@H](C)O)[C@H]2S1
[1]
  MIC: 0.25 µg/mL (≈ 0.671 µM)
[2]
  MIC: > 64 µg/mL
[3]
  MIC: > 64 µg/mL
[4]
  MIC: 8 µg/mL (≈ 21.5 µM)
[5]
  MIC: > 64 µg/mL
[6]
  MIC: > 64 µg/mL
[7]
  MIC: > 64 µg/mL
[8]
  MIC: 0.5 µg/mL (≈ 1.34 µM)
[9]
  MIC: 0.5 µg/mL (≈ 1.34 µM)
[10]
  MIC: > 64 µg/mL
[11]
  MIC: > 64 µg/mL
[12]
  MIC: 16 µg/mL (≈ 43 µM)
[13]
  MIC: 32 µg/mL (≈ 85.9 µM)
[14]
  MIC: 1 µg/mL (≈ 2.68 µM)

## C[C@@H](O)[C@H]1C(=O)N2C(C(=O)O)=C(CN(C)CC(=O)NCC(N)=O)S[C@H]12
[1]
  MIC: 0.12 µg/mL (≈ 0.322 µM)
[2]
  MIC: 1 µg/mL (≈ 2.69 µM)
[3]
  MIC: 0.5 µg/mL (≈ 1.34 µM)
[4]
  MIC: 8 µg/mL (≈ 21.5 µM)
[5]
  MIC: 0.5 µg/mL (≈ 1.34 µM)
[6]
  MIC: 0.5 µg/mL (≈ 1.34 µM)
[7]
  MIC: 0.5 µg/mL (≈ 1.34 µM)
[8]
  MIC: 0.25 µg/mL (≈ 0.671 µM)
[9]
  MIC: 0.25 µg/mL (≈ 0.671 µM)
[10]
  MIC: 0.5 µg/mL (≈ 1.34 µM)
[11]
  MIC: > 64 µg/mL
[12]
  MIC: 4 µg/mL (≈ 10.7 µM)
[13]
  MIC: 0.25 µg/mL (≈ 0.671 µM)
[14]
  MIC: 1 µg/mL (≈ 2.69 µM)

## COC(=O)[C@@H]1CCCN1CC1=C(C(=O)O)N2C(=O)[C@H]([C@@H](C)O)[C@H]2S1
[1]
  MIC: 0.12 µg/mL (≈ 0.337 µM)
[2]
  MIC: 4 µg/mL (≈ 11.2 µM)
[3]
  MIC: 4 µg/mL (≈ 11.2 µM)
[4]
  MIC: 8 µg/mL (≈ 22.4 µM)
[5]
  MIC: 8 µg/mL (≈ 22.4 µM)
[6]
  MIC: 8 µg/mL (≈ 22.4 µM)
[7]
  MIC: 8 µg/mL (≈ 22.4 µM)
[8]
  MIC: 0.25 µg/mL (≈ 0.701 µM)
[9]
  MIC: 0.25 µg/mL (≈ 0.701 µM)
[10]
  MIC: 8 µg/mL (≈ 22.4 µM)
[11]
  MIC: > 64 µg/mL
[12]
  MIC: 4 µg/mL (≈ 11.2 µM)
[13]
  MIC: 4 µg/mL (≈ 11.2 µM)
[14]
  MIC: 2 µg/mL (≈ 5.61 µM)

## C[C@@H](O)[C@H]1C(=O)N2C(C(=O)O)=C(SCCNC=N)C[C@H]12 [IMIPENEM ANHYDROUS]
[1]
  MIC: 0.015 µg/mL (≈ 0.0501 µM)
[2]
  MIC: 0.25 µg/mL (≈ 0.835 µM)
[3]
  MIC: 0.12 µg/mL (≈ 0.401 µM)
[4]
  MIC: 0.5 µg/mL (≈ 1.67 µM)
[5]
  MIC: 0.25 µg/mL (≈ 0.835 µM)
[6]
  MIC: 0.25 µg/mL (≈ 0.835 µM)
[7]
  MIC: 0.25 µg/mL (≈ 0.835 µM)
[8]
  MIC: 0.12 µg/mL (≈ 0.401 µM)
[9]
  MIC: 0.015 µg/mL (≈ 0.0501 µM)
[10]
  MIC: 0.25 µg/mL (≈ 0.835 µM)
[11]
  MIC: 1 µg/mL (≈ 3.34 µM)
[12]
  MIC: 0.25 µg/mL (≈ 0.835 µM)
[13]
  MIC: 0.12 µg/mL (≈ 0.401 µM)
[14]
  MIC: 0.5 µg/mL (≈ 1.67 µM)

## C[C@@H](O)[C@H]1C(=O)N2C(C(=O)O)=C(COC(N)=O)S[C@H]12 [RITIPENEM]
[1]
  MIC: 0.06 µg/mL (≈ 0.208 µM)
[2]
  MIC: 0.5 µg/mL (≈ 1.73 µM)
[3]
  MIC: 1 µg/mL (≈ 3.47 µM)
[4]
  MIC: 2 µg/mL (≈ 6.94 µM)
[5]
  MIC: 1 µg/mL (≈ 3.47 µM)
[6]
  MIC: 1 µg/mL (≈ 3.47 µM)
[7]
  MIC: 1 µg/mL (≈ 3.47 µM)
[8]
  MIC: 0.12 µg/mL (≈ 0.416 µM)
[9]
  MIC: 0.12 µg/mL (≈ 0.416 µM)
[10]
  MIC: 1 µg/mL (≈ 3.47 µM)
[11]
  MIC: > 64 µg/mL
[12]
  MIC: 2 µg/mL (≈ 6.94 µM)
[13]
  MIC: 0.5 µg/mL (≈ 1.73 µM)
[14]
  MIC: 1 µg/mL (≈ 3.47 µM)
